Data from ChEMBL document CHEMBL4387703, “Lead optimization and biological evaluation of fragment-based cN-II inhibitors” (Eur J Med Chem, 2019).

How the values were obtained:
Settings in all cases: Homo sapiens
[1] = compound: O=C(Nc1ncnc2c1ncn2CP(=O)(O)O)c1cccc(-c2ccccc2)c1; assay: Competitive inhibition of recombinant cN-II (unknown origin) using varying level of IMP as substrate assessed as substrate Kcat by HPLC method based Lineweaver-Burk plot analysis
Method in brief: (§1)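 Enzyme, alone or with compound, was mixed with IMP (0.2 to 3 mM) under stirring at 37 °C in imidazole pH 6.5/NaCl/MgCl2 buffer. Samples were taken every 7 s and quenched with 10% perchloric acid. IMP and inosine were quantified by SAX HPLC in 10 mM ammonium phosphate pH 5.5. Data were fitted to competitive, non-competitive, uncompetitive or mixed inhibition equations.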

[2] = compound: O=C(Nc1ncnc2c1ncn2CP(=O)(O)O)c1cccc(-c2ccccc2)c1; assay: Competitive inhibition of recombinant cN-II (unknown origin) using varying level of IMP as substrate assessed as substrate Km by HPLC method based Lineweaver-Burk plot analysis; method in brief: as §1
[3] = compound: O=C(Nc1ncnc2c1ncn2CP(=O)(O)O)c1cccc(-c2ccccc2)c1; assay: Noncompetitive inhibition of recombinant cN-II (unknown origin) assessed as substrate Kcat using varying level of IMP as substrate by HPLC method based Lineweaver-Burk plot analysis; method in brief: as §1
[4] = compound: O=C(Nc1ncnc2c1ncn2CP(=O)(O)O)c1cccc(-c2ccccc2)c1; assay: Noncompetitive inhibition of recombinant cN-II (unknown origin) assessed as substrate Km using varying level of IMP as substrate by HPLC method based Lineweaver-Burk plot analysis; method in brief: as §1
[5] = compound: O=C(Nc1ncnc2c1ncn2CP(=O)(O)O)c1cccc(-c2ccccc2)c1; assay: Uncompetitive inhibition of recombinant cN-II (unknown origin) assessed as substrate Kcat using varying level of IMP as substrate by HPLC method based Lineweaver-Burk plot analysis; method in brief: as §1
[6] = compound: O=C(Nc1ncnc2c1ncn2CP(=O)(O)O)c1cccc(-c2ccccc2)c1; assay: Uncompetitive inhibition of recombinant cN-II (unknown origin) assessed as substrate Km using varying level of IMP as substrate by HPLC method based Lineweaver-Burk plot analysis; method in brief: as §1
[7] = compound: O=C(Nc1ncnc2c1ncn2CP(=O)(O)O)c1cccc(-c2ccccc2)c1; assay: Mixed type inhibition of recombinant cN-II (unknown origin) assessed as substrate Kcat using varying level of IMP as substrate by HPLC method based Lineweaver-Burk plot analysis; method in brief: as §1
[8] = compound: O=C(Nc1ncnc2c1ncn2CP(=O)(O)O)c1cccc(-c2ccccc2)c1; assay: Mixed type inhibition of recombinant cN-II (unknown origin) assessed as substrate Km using varying level of IMP as substrate by HPLC method based Lineweaver-Burk plot analysis; method in brief: as §1

B1: 5'-nucleotidase (Homo sapiens), P21589 (protein)
chain: MCPRAARAPATLLLALGAVLWPAAGAWELTILHTNDVHSRLEQTSEDSSKCVNASRCMGGVARLFTKVQQIRRAEPNVLLLDAGDQYQGTIWFTVYKGAEVAHFMNALRYDAMALGNHEFDNGVEGLIEPLLKEAKFPILSANIKAKGPLASQISGLYLPYKVLPVGDEVVGIVGYTSKETPFLSNPGTNLVFEDEITALQPEVDKLKTLNVNKIIALGHSGFEMDKLIAQKVRGVDVVVGGHSNTFLYTGNPPSKEVPAGKYPFIVTSDDGRKVPVVQAYAFGKYLGYLKIEFDERGNVISSHGNPILLNSSIPEDPSIKADINKWRIKLDNYSTQELGKTIVYLDGSSQSCRFRECNMGNLICDAMINNNLRHTDEMFWNHVSMCILNGGGIRSPIDERNNGTITWENLAAVLPFGGTFDLVQLKGSTLKKAFEHSVHRYGQSTGEFLQVGGIHVVYDLSRKPGDRVVKLDVLCTKCRVPSYDPLKMDEVYKVILPNFLANGGDGFQMIKDELLRHDSGDQDINVVSTYISKMKVIYPAVEGRIKFSTGSHCHGSFSLIFLSLWAVIFVLYQ
kcat [1]: 49.9 s⁻¹ | Km [2]: 1070 µM | kcat [3]: 53.1 s⁻¹ | Km [4]: 1260 µM | kcat [5]: 54.1 s⁻¹ | Km [6]: 1360 µM | kcat [7]: 49.9 s⁻¹ | Km [8]: 1070 µM
